Data published in ChEMBL document CHEMBL4190254, “Synthesis of sulfamoylbenzamide derivatives as HBV capsid assembly effector” (Eur J Med Chem, 2017).
Active and inactive are the calls of the source. The calls are words filed in the database; no cut-off is given here.

Legend:
CCRF-CEM = assay: (§1) Cytotoxicity against human CEM cells by CellTiter 96 non-radioactive cell proliferation colorimetric assay; assay type: cell-based; details: ccrf-cem
How it was run: (§2)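 A CellTiter 96 colorimetric cell proliferation read-out was used in primary human PBM cells, CEM, Vero and HepG2 cells. CC50 is the concentration that inhibits cell growth by 50%.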

PBMC = assay: (§3) Cytotoxicity against human PBMC by CellTiter 96 non-radioactive cell proliferation colorimetric assay; assay type: cell-based; how it was run: as §2
Hepatitis B virus [1] = assay: Antiviral activity against HBV infected in human HepAD38 cells assessed as reduction in viral replication by RT-PCR method; assay type: functional, organism-based
How it was run: (§4)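 HBV DNA replication in HepAD38 cells was quantified by RT-PCR following an earlier published method, with data relative to the untreated control. EC50 (50% inhibition of HBV DNA replication) was derived by linear regression. Values are the mean ± SD of two or three replicates from 2 independent experiments.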

[2] = molecular target: Core antigen (Hepatitis B virus) (UniProt Q03732); assay: (§5) Inhibition of capsid in HBV infected in human HepAD38 cells assessed as reduction in tetracycline-induced cccDNA formation by measuring reduction in HBe antigen secretion after 14 days by ELISA; assay type: cell-based
How it was run: (§6)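 HepAD38 cells, collagen-coated wells, DMEM/F12 with 10% heat-inactivated FBS. Tetracycline withdrawn 7 days to allow DNA synthesis and cccDNA formation; at day 7 tetracycline (0.3 μg/ml) plus compound re-added. Compound at 10 μM or 0.001–10 μM, medium and compound replenished every 5 days. Day-14 supernatant HBeAg by ELISA; EC50 by linear regression.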

Core antigen = Core antigen (Hepatitis B virus, UniProt Q03732); assay: as §5; assay type: cell-based; how it was run: as §6
Hepatitis B virus [3] = assay: Antiviral activity against HBV infected in human HepAD38 cells assessed as reduction in extracellular viral DNA level by RT-PCR method; assay type: functional, organism-based; how it was run: as §4
HepG2 = assay: Cytotoxicity against human HepG2 cells by CellTiter 96 non-radioactive cell proliferation colorimetric assay; assay type: cell-based; how it was run: as §2
Vero = assay: (§7) Cytotoxicity against African green monkey Vero cells by CellTiter 96 non-radioactive cell proliferation colorimetric assay; assay type: cell-based; details: chlorocebus sabaeus, vero; how it was run: as §2
Hepatitis B virus [4] = assay: Antiviral activity against HBV infected in human HepAD38 cells assessed as reduction in intracellular viral DNA level by RT-PCR method; assay type: functional, organism-based; how it was run: as §4
Hepatitis B virus [5] = assay: Inhibition of HBV capsid cp149 assembly expressed in Escherichia coli BL21 assessed as formation of disfigured circular assemblies at 20 uM preincubated for 1 hr followed by NaCl stimulation measured after overnight incubation by uranyl acetate staining based electron microscopic method
How it was run: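 Untagged HBV core residues 1–149 expressed in E. coli BL21 (1 mM IPTG, 16 °C overnight), purified as capsids, dissociated to dimers with 4 M urea in carbonate buffer pH 9.5; >95% pure. Dimers preincubated 1 hr with compound (20 μM), then capsid buffer added (final NaCl 300 mM, Cp149 monomer 10 μM); held 4 °C overnight; uranyl acetate negative-stain EM, single-blind.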

Hepatitis B virus [6] = assay: Antiviral activity against HBV infected in human HepDES19 cells assessed as reduction in viral replication; assay type: functional, organism-based
[7] = molecular target: Core antigen (Hepatitis B virus) (UniProt Q03732); assay: Inhibition of capsid in HBV infected in human HepAD38 cells assessed as reduction in cccDNA formation by measuring reduction in HBe antigen secretion at 3 to 4 uM after 14 days by ELISA relative to control; assay type: cell-based; how it was run: as §6
[8] = molecular target: Core antigen (Hepatitis B virus) (UniProt Q03732); assay: Inhibition of capsid in HBV infected in human HepAD38 cells assessed as reduction in cccDNA formation by measuring reduction in HBe antigen secretion at 10 uM after 14 days by ELISA relative to control; assay type: cell-based; how it was run: as §6
[9] = as §1; assay type: cell-based, CCRF-CEM; details: CEM (CCRF-CEM) cells; how it was run: as §2
[10] = as §3; assay type: cell-based; how it was run: as §2
Hepatitis B virus [11] = assay: Antiviral activity against HBV infected in human HepAD38 cells assessed as reduction in intracellular viral DNA level at 10 uM by RT-PCR method relative to control; assay type: functional; set-up: scale not given: the % may be the effect or the level left
How it was run: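 HepAD38 cells; intracellular HBV DNA quantified by RT-PCR, expressed relative to untreated control; single-point inhibition given as percent at 10 μM, mean ± SD of two or three replicates from 2 independent experiments.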

[12] = as §7; assay type: cell-based; details: chlorocebus sabaeus, Vero cells; how it was run: as §2

Chain of Core antigen (Hepatitis B virus) (Q03732 as listed by the source): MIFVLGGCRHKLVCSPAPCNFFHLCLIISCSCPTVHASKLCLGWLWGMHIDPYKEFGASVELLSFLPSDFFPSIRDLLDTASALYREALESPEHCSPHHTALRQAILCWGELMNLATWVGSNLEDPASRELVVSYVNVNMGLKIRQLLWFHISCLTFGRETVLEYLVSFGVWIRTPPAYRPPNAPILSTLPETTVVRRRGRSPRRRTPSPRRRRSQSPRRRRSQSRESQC
Chain of Core antigen (Q03732 whole entry): as the sequence (Q03732 as listed by the source) above

Row | Structure (SMILES) | CC50 (CCRF-CEM) [µM] | CC50 (PBMC) [µM] | EC50 (Hepatitis B virus [1]) [µM] | EC90 (Hepatitis B virus [1]) [µM] | EC90 [2] [µM] | EC50 (Core antigen) [µM] | EC50 (Hepatitis B virus [3]) [µM] | EC90 (Hepatitis B virus [3]) [µM] | CC50 (HepG2) [µM] | CC50 (Vero) [µM] | EC50 (Hepatitis B virus [4]) [µM] | EC90 (Hepatitis B virus [4]) [µM] | inhibition (Hepatitis B virus [5]) | EC50 (Hepatitis B virus [6]) [µM] | inhibition [7] [%] | inhibition [8] [%] | CC50 [9] [µM] | CC50 [10] [µM] | Activity (Hepatitis B virus [11]) [%] | CC50 [12] [µM]
1 | O=C(Nc1ccc(F)c(F)c1)c1cc(S(=O)(=O)NC2CCCC2)ccc1F | 14 | 15.6 | 0.8 | 7.8 | 4.6 | 1.3 | 0.8 | 7.8 | 37.1 | 32.7 | 0.6 | 4.3 | Active | 0.14 | 90 |  |  |  |  | 
2 | Nc1ccn([C@@H]2CS[C@H](CO)O2)c(=O)n1 [LAMIVUDINE] |  |  |  | 0.3 |  | > 10 |  | 0.3 | > 10 |  | < 0.01 | 0.7 |  |  |  | < 1 | > 100 | > 100 | 74 | > 100
